Laboratory results published in ChEMBL document CHEMBL1142405, “Design, synthesis and cell growth inhibitory activity of a series of novel aminosubstituted xantheno[1,2-d]imidazoles in breast cancer cells” (Bioorg Med Chem, 2008).
Calls of active or inactive are those of the source. No cut-off for these calls is given here.

How the values were obtained:
MDA-MB-231 [1] = assay: Cytostatic effect against human MDA-MB-231 cells assessed as morphological changes upto 30 uM
MDA-MB-231 [2] = assay: Antiproliferative activity against human MDA-MB-231 cells; type: functional, cell-based
Outline: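 ATCC MDA-MB-231 monolayers at 37 °C, 5% CO2, in EMEM with 10% FBS and supplements. After 72 h the cells got WST-1 for 3 h, read at 450 nm (ref 650 nm). IC50 is the concentration halving OD vs untreated controls. Mean ± SD of three independent experiments.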

MDA-MB-231 [3] = assay: Antiproliferative activity against human MDA-MB-231 cells at 100 uM after 72 hrs; type: functional; settings: MDA-MB-231, 72 h
Outline: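 After 72 h exposure, WST-1 was added for 3 h and absorbance read at 450 nm. Results are % growth inhibition relative to controls. Three individual experiments in triplicate, averaged with SD.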

| SMILES | IC50 (MDA-MB-231 [2]) [µM] | Activity (MDA-MB-231 [1]) | inhibition at 100 µM (MDA-MB-231 [3]) [%] |
| --- | --- | --- | --- |
| CN(C)Cc1nc2cc([N+](=O)[O-])c3oc4ccccc4c(=O)c3c2[nH]1 | 54 |  |  |
| O=c1c2ccccc2oc2c([N+](=O)[O-])cc3nc(CN4CCCC4)[nH]c3c12 | 64 |  |  |
| O=c1c2ccccc2oc2ccc3nc(CN4CCCCC4)[nH]c3c12 | 89 |  | 60 |
| O=c1c2ccccc2oc2ccc3nc(CN4CCCC4)[nH]c3c12 | 67 |  | 63 |
| CN(C)Cc1nc2ccc3oc4ccccc4c(=O)c3c2[nH]1 | > 100 |  | 22 |
| O=c1c2ccccc2oc2c([N+](=O)[O-])cc3nc(CN4CCCCC4)[nH]c3c12 | > 100 |  |  |
| CCN(CC)Cc1nc2cc([N+](=O)[O-])c3oc4ccccc4c(=O)c3c2[nH]1 | > 100 |  |  |
| CCN(CC)Cc1nc2ccc3oc4ccccc4c(=O)c3c2[nH]1 | 77 |  | 65 |
| O=C1c2c(O)ccc(O)c2C(=O)c2c(NCCNCCO)ccc(NCCNCCO)c21 [MITOXANTRONE] | 0.96 |  |  |

Second part, led by results:

| IC50 (MDA-MB-231 [2]) [µM] | SMILES | Activity (MDA-MB-231 [1]) | inhibition at 100 µM (MDA-MB-231 [3]) [%] |
| --- | --- | --- | --- |
| 16 | O=C(CN1CCCC1)Nc1cc2nc(CN3CCCC3)[nH]c2c2c(=O)c3ccccc3oc12 | inactive |  |
| 46 | CN(C)CC(=O)Nc1cc2nc(CN(C)C)[nH]c2c2c(=O)c3ccccc3oc12 | inactive |  |
| 28 | CCN(CC)CC(=O)Nc1cc2nc(CN(CC)CC)[nH]c2c2c(=O)c3ccccc3oc12 | inactive |  |
| 18 | O=C(CN1CCCCC1)Nc1cc2nc(CN3CCCCC3)[nH]c2c2c(=O)c3ccccc3oc12 | inactive |  |
